ChEMBL document CHEMBL1149632, “New cytotoxic diterpenylnaphthohydroquinone derivatives obtained from a natural diterpenoid” (2007)

Tests used:
Assay type in all cases: functional
[1] = test system: A549; experiment: Antineoplastic cytotoxicity against human A549 cells after 72 hrs by SRB method; conditions: A549, 72 h
Outline: (§1)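 Cells seeded at 5 × 10^3 per well in RPMI and left to attach for 18 h in drug-free medium. Compounds were then added in DMSO/H2O (3:7) and exposed for 72 h. Cells were fixed with cold 50% TCA for 60 min at 4 °C and stained with 0.4% SRB in 1% acetic acid for 10 min at rt. Bound dye was solubilised in Tris and read at 490 nm. GI50 from 100×[(T−T0)/(C−T0)]=50.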

[2] = test system: HT-29; experiment: Antineoplastic cytotoxicity against human HT29 cells after 72 hrs by SRB method; conditions: HT-29, 72 h; outline: as §1
[3] = Antineoplastic cytotoxicity against human MEL28 cells after 72 hrs by SRB method; conditions: SK-MEL-28, 72 h; outline: as §1

| SMILES | GI50 [1] | GI50 [2] | GI50 [3] |
| --- | --- | --- | --- |
| C=C1CC[C@@H]2[C@](C)(CCC[C@]2(C)C(=O)O)[C@H]1CCc1ccc2c(c1)C(=O)C=CC2=O | > 7.4 µM | 5.7 µM | 5.7 µM |
| C=C1CC[C@@H]2[C@](C)(CCC[C@]2(C)C(=O)OC)[C@H]1/C=C/c1ccc2c(OC)ccc(OC)c2c1 | > 22.3 µM | > 22.3 µM | – |
| C=C1CC[C@@H]2[C@](C)(CCC[C@]2(C)C(=O)O)[C@H]1CCC1=CCc2c(OC(C)=O)ccc(OC(C)=O)c2C1 | 2.5 µM | 10.1 µM | 5 µM |
| C=C1CC[C@@H]2[C@](C)(CCC[C@]2(C)C(=O)OC)[C@H]1CCC1=CCc2c(OC(C)=O)ccc(OC(C)=O)c2C1 | 0.51 µM | 1.38 µM | 0.68 µM |
| C=C1[C@H](O)C[C@@H]2[C@](C)(CCC[C@]2(C)C(=O)OC)[C@H]1CCc1ccc2c(OC(C)=O)ccc(OC(C)=O)c2c1 | 1.6 µM | 1 µM | – |
| COC(=O)[C@@]1(C)CCC[C@]2(C)C(CCc3ccc4c(OC)ccc(OC)c4c3)=C(OOC(C)(C)C)CC[C@@H]12 | > 18.6 µM | > 18.6 µM | > 18.6 µM |
| C=C1C(=O)C[C@@H]2[C@](C)(CCC[C@]2(C)C(=O)OC)[C@H]1CCc1ccc2c(OCc3ccccc3)ccc(OCc3ccccc3)c2c1 | 14.8 µM | 8.1 µM | – |
| C=C1CC[C@H]2[C@@](C)(CCC[C@@]2(C)C(=O)OC)[C@@H]1CCc1ccc2c(c1)C(=O)c1cc(CC[C@H]3C(=C)CC[C@@H]4[C@]3(C)CCC[C@]4(C)C(=O)OC)ccc1C2=O | > 4.1 µM | > 4.1 µM | > 4.1 µM |
| C=C1CC[C@@H]2[C@](C)(CCC[C@]2(C)C(=O)OC)[C@]1(O)CCc1ccc2c(OCc3ccccc3)ccc(OCc3ccccc3)c2c1 | 12.4 µM | 12.4 µM | 9 µM |
| C=C1CC[C@@H]2[C@](C)(CCC[C@]2(C)C(=O)OC)[C@H]1CCc1ccc2c(c1)C(=O)C=CC2=O | 0.2 µM | 0.2 µM | 0.2 µM |
| C=C1CC[C@@H]2[C@](C)(CCC[C@]2(C)C(=O)O)[C@H]1CCc1ccc2c(OC(C)=O)ccc(OC(C)=O)c2c1 | 0.24 µM | 0.24 µM | 0.24 µM |
| C=C1CC[C@@H]2[C@](C)(CCC[C@]2(C)C(=O)OC)[C@H]1CCc1ccc2c(OC(C)=O)ccc(OC(C)=O)c2c1 | 0.12 µM | 0.5 µM | 0.12 µM |
| C=C1C(=O)C[C@@H]2[C@](C)(CCC[C@]2(C)C(=O)OC)[C@H]1CCc1ccc2c(OC)ccc(OC)c2c1 | 3.7 µM | 3.2 µM | – |
| COC(=O)[C@@]1(C)CCC[C@]2(C)C(CCc3ccc4c(OC)ccc(OC)c4c3)=C(C)CC[C@@H]12 | > 6.7 µM | > 6.7 µM | > 6.7 µM |
| COC(=O)[C@@]1(C)CCC[C@]2(C)C(CCc3ccc4c(OCc5ccccc5)ccc(OCc5ccccc5)c4c3)=C(C)CC[C@@H]12 | 15.2 µM | > 16.6 µM | – |
| C=C1CC[C@@H]2[C@](C)(CCC[C@]2(C)C(=O)OC)[C@H]1CCc1ccc2c(OC)ccc(OC)c2c1 | > 6.7 µM | > 6.7 µM | > 6.7 µM |
| COC(=O)[C@@]1(C)CCC[C@]2(C)C(CCc3ccc4c(OC(C)=O)ccc(OC(C)=O)c4c3)=C(C)CC[C@@H]12 | 0.24 µM | 0.24 µM | – |
| C=C1[C@H](O)C[C@@H]2[C@](C)(CCC[C@]2(C)C(=O)OC)[C@H]1CCc1ccc2c(OC)ccc(OC)c2c1 | > 6.4 µM | > 6.4 µM | > 6.4 µM |
| C=C1C(=O)C[C@@H]2[C@](C)(CCC[C@]2(C)C(=O)OC)[C@H]1CCc1ccc2c(OC(C)=O)ccc(OC(C)=O)c2c1 | 2.3 µM | 4.4 µM | – |
| COC(=O)[C@@]1(C)CCC[C@]2(C)C(CCc3ccc4c(OC(C)=O)ccc(OC(C)=O)c4c3)=C(C)[C@@H](O)C[C@@H]12 | 4.8 µM | 4.8 µM | – |
| C=C1CC[C@@H]2[C@](C)(CCC[C@]2(C)C(=O)OC)[C@H]1CCc1ccc2c(OCc3ccccc3)ccc(OCc3ccccc3)c2c1 | > 5 µM | > 5 µM | > 5 µM |
| C=C1CC[C@@H]2[C@](C)(CCC[C@]2(C)C(=O)OCc2ccccc2)[C@H]1CCc1ccc2c(OCc3ccccc3)ccc(OCc3ccccc3)c2c1 | 6.5 µM | 4.4 µM | – |
| C=C1[C@H](O)C[C@@H]2[C@](C)(CCC[C@]2(C)C(=O)OC)[C@H]1CCc1ccc2c(OCc3ccccc3)ccc(OCc3ccccc3)c2c1 | > 4.9 µM | > 4.9 µM | > 4.9 µM |
| COC(=O)[C@@]1(C)CCC[C@]2(C)C(CCc3ccc4c(OC(C)=O)ccc(OC(C)=O)c4c3)=C(C)C(=O)C[C@@H]12 | 0.19 µM | 0.19 µM | – |
| C=C1CC[C@@H]2[C@](C)(CCC[C@]2(C)C(=O)OC)[C@]1(O)CCc1ccc2c(OC)ccc(OC)c2c1 | > 21.5 µM | > 21.5 µM | – |
